Results from ChEMBL document CHEMBL1126587, “Novel 6-alkoxypurine 2',3'-dideoxynucleosides as inhibitors of the cytopathic effect of the human immunodeficiency virus” (J Med Chem, 1993).

Assays:
[1] = substrate: Nc1ncnc2c1ncn2[C@H]1CC[C@@H](CO)O1; experiment: Compound was tested for adenosine deaminase assay in calf intestine
Outline: (§1)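 Calf intestinal adenosine deaminase, dialyzed against deionized water to remove ammonium sulfate. Dealkoxylation/deamination followed spectrophotometrically at 25 °C, pH 6.8 (adenosine: Δε −5.85 mM⁻¹cm⁻¹ at 270 nm). Km from initial velocity analysis. Relative velocity compares 100 μM dideoxynucleoside against 100 μM adenosine.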

[2] = substrate: CCOc1ncnc2c1ncn2C1CCC(CO)O1; experiment: (§2) Michaelis-Menten constant for adenosine deaminase assay in calf intestine; outline: as §1
[3] = substrate: COc1ncnc2c1ncn2C1CCC(CO)O1; experiment: as §2; outline: as §1

B1: Adenosine deaminase (Bos taurus), P56658 (protein)
chain: MAQTPAFNKPKVELHVHLDGAIKPETILYYGRKRGIALPADTPEELQNIIGMDKPLSLPEFLAKFDYYMPAIAGCREAVKRIAYEFVEMKAKDGVVYVEVRYSPHLLANSKVEPIPWNQAEGDLTPDEVVSLVNQGLQEGERDFGVKVRSILCCMRHQPSWSSEVVELCKKYREQTVVAIDLAGDETIEGSSLFPGHVKAYAEAVKSGVHRTVHAGEVGSANVVKEAVDTLKTERLGHGYHTLEDATLYNRLRQENMHFEVCPWSSYLTGAWKPDTEHPVVRFKNDQVNYSLNTDDPLIFKSTLDTDYQMTKNEMGFTEEEFKRLNINAAKSSFLPEDEKKELLDLLYKAYGMPSPASAEQCL
[1]
  Km: 45 µM
[2]
  Km: 650 µM
[3]
  Km: 150 µM
